Hits are enriched below; roughly 2.2% of the tested compounds scored in any of these assays.
PfG6PD inh = PfG6PD (Plasmodium falciparum) enzyme inhibition | AID 504690 | inhibition, % at 20 µM | 350,000 compounds, 0.78% hits | PfGluPho enzyme, NADPH resazurin-diaphorase fluorescence;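 active means inhibition reaching at least a set limit at 20 µM in the primary screen, cut at about 59% in these data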
HKDC1 inh = inhibitors of human hexokinase HKDC1 | inhibition, % at 20 µM | recombinant HKDC1, G6PDH/diaphorase resazurin coupled fluorescence | 340,000 compounds, 0.16% hits | Q2TB90;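 active means inhibition above about 35% when tested at 20 µM, limit read from the data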
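Assay system: in-house recombinant HK5 (HKDC1) enzyme. Input: HKDC1 at 5 µg/mL. Medium: Tris pH 8.0 buffer with MgCl2, Tween-20, BSA, BME. Dosing: single 20 µM dose. Schedule: 90 min reaction incubation at room temperature, dark. Signal: resazurin-to-resorufin fluorescence via G6PDH and diaphorase coupling, 525/613 nm. Controls: DMSO-enzyme wells negative, buffer-substituted wells positive.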
Neddyl block = cullin neddylation inhibition; TR-FRET cullin neddylation, biochemical; inhibition, % at 25 µM; 360,000 compounds, 0.58% hits; AID 651699; in the data active means inhibition above about 36%
Target sequence (P61081 whole entry, looked up): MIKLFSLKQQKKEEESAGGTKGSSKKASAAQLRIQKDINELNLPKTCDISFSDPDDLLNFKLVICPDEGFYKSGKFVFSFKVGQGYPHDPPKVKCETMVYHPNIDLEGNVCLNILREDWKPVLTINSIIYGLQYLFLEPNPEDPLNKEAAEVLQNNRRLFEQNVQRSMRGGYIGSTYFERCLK
Target sequence (Q13564 whole entry, looked up): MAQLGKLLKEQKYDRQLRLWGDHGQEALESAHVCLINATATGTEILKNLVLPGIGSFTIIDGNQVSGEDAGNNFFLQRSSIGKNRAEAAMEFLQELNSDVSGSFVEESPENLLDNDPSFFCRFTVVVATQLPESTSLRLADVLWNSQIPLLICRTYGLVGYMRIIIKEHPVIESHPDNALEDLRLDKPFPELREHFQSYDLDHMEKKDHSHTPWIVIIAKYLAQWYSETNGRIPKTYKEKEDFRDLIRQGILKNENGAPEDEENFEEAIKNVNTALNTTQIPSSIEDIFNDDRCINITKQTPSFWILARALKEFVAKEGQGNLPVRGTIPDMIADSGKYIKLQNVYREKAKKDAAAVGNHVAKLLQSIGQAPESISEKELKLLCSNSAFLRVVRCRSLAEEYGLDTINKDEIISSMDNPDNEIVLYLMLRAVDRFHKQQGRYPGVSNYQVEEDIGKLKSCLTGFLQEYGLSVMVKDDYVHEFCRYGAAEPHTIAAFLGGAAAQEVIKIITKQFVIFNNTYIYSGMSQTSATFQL
PfM18AAP inh = blocks P. falciparum M18 aspartyl aminopeptidase; recombinant PfM18AAP, H-Glu-NHMec fluorogenic cleavage; inhibition, % at 7.35 µM; 290,000 compounds, 1.2% hits; AID 1822;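 active means inhibition above the campaign mean inhibition over all tested compounds plus 3 SD, cut at about 28% in these data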
Each line names hits and unclear results; the compound was inactive in the other large screens.

O=C(Cc1ccc([N+](=O)[O-])cc1)Nc1ccc2c(c1)C(=O)NC2=O	none
NC(=S)Nc1cccc2cc3ccccc3cc12	Neddyl block 47.0
COc1cc(/C=N/n2c(=S)[nH]nc(C)c2=O)cc([N+](=O)[O-])c1O	PfM18AAP inh 28.9
Cc1cc(C)cc(NC(=O)c2ccc([N+](=O)[O-])o2)c1	none
Cc1nn(C)cc1-c1n[nH]c(=S)n1-c1ccc(Cl)cc1	PfM18AAP inh 29.8
COc1ccccc1CCC(=O)Nc1ccc(S(=O)(=O)Nc2cc(C)nc(C)n2)cc1	none (no result: PfM18AAP inh)
Nc1ncc(N=Nc2cc(C(=O)O)ccc2Cl)s1	PfM18AAP inh 28.8
C[C@@H]1CN(c2c(F)c(F)c3c(=O)c(C(=O)O)cn(C4CC4)c3c2F)C[C@H](C)N1	Neddyl block 46
O=C(COc1ccc([N+](=O)[O-])cc1Cl)N(C1CCCCC1)C1CCS(=O)(=O)C1 (stereo unspecified)	none (no result: PfM18AAP inh)
CCn1cc(CCCC(=O)NCc2cccc(OC)c2)c2ccccc21	none
S=c1[nH]nc(-c2cc(-c3ccccc3)n[nH]2)n1/N=C/c1cccc(Cl)c1	Neddyl block 90.0
CCN1C(=O)[C@H]2[C@@H](c3ccc(-c4ccc(OC)cc4)cc3)N[C@@](C)(C(=O)OC)[C@H]2C1=O	none (not shown: Neddyl block, PfM18AAP inh)
COc1ccc(C2NC(=O)NC(C)=C2[N+](=O)[O-])cc1OC (stereo unspecified)	none
Cc1ccc(-n2c(C)n[nH]c2=S)cc1	PfM18AAP inh 30.2
N#CC1(NC(=O)COC(=O)c2cc(O)c3ccccc3c2O)CCCCC1	HKDC1 inh 49.7 (no result: PfM18AAP inh)
Cc1ccc(NC(=O)NC(=O)N(C(C)C)S(C)(=O)=O)nc1	Neddyl block 53
CC(=O)c1ccc(N2CCN(C(=O)[C@H](C)NC(=O)c3ccccc3Cl)CC2)cc1	none
COc1ccc(CN2CCN(C(=O)c3ccccc3C(=O)c3ccccc3)CC2)cc1OC	none (no result: PfM18AAP inh)
COc1cc(C(=O)NCc2cn3ccccc3n2)cc(OC)c1OC	none
CCOC(=O)CC(=O)c1sc2c(c1N)c(=O)[nH]c(=O)n2-c1ccc(OC)cc1	none
Cc1ccccc1NC(=O)CSc1nnc(-c2ccco2)c(-c2ccco2)n1	none
CN=c1scc(C)n1/N=C/c1cc(Br)c(O)c(OC)c1	PfM18AAP inh 28.0
Oc1ccc(Br)cc1C=Nc1ccc2c3c(cccc13)CC2	Neddyl block 43
Nc1c(Cl)cc(Cl)cc1C(=O)OCC(=O)N1CCCC1	none (not shown: Neddyl block)
O=C(CSc1n[nH]c(-c2ccccc2)n1)Nc1ncc(Br)cc1Br	HKDC1 inh 47.7
COc1ccc(Cn2c(N)c(C#N)c3nc4ccccc4nc32)cc1OC	Neddyl block 38.5
Cc1ccc(S(=O)(=O)c2cc(Nc3ccccc3)ccc2O)cc1	none (no result: PfM18AAP inh)
Nn1c(-c2ccco2)n[nH]c1=S	PfM18AAP inh 28.6
O=C(O)Cc1sc(Nc2ccc(F)cc2)nc1-c1cccs1	PfM18AAP inh 29.0
C/C(=N/Nc1ccc(C(=O)O)cc1)c1ccc(O)c(O)c1O	PfM18AAP inh 51.5
CC(=O)NN1C(=O)c2ccccc2NC1c1ccccn1 (stereo unspecified)	PfM18AAP inh 39.8 (not shown: Neddyl block)
COCc1ccc(-c2c(-c3cc(OC)cc(OC)c3)oc(=O)c3cc(OC)c(OC)cc23)cc1	none (no result: PfM18AAP inh)
O=c1c2c3nc4ccccc4nc3n(CC3CCCO3)c2ncn1CCc1ccccc1 (stereo unspecified)	Neddyl block 51.3
COc1ccc(-c2ccc3c(N)c(C(=O)NC(C)C)sc3n2)cc1OC	Neddyl block 39
Cc1cc(C)n2nc(C(=O)NCc3ccco3)cc2n1	Neddyl block 51
CC(C)(C)OC(=O)N1CCC(C(=O)Nc2cccc(C(=O)N3CCCCC3)c2)CC1	none (no result: PfM18AAP inh)
CCNC(=S)N1CCN(Cc2ccccc2)CC1	none
Cc1nc(C(=O)NNC(=O)c2ccc(Cl)cc2)cs1	none
COc1cccc(NC(=O)Cc2nnc(SCC(=O)NC3CCCCC3)n2C)c1	none
CC1(CO)COC2(OC1)C(=O)Nc1ccccc12 (stereo unspecified)	none (no result: PfM18AAP inh)
N#C/C=C1/NC(=O)c2ccccc2S1	PfM18AAP inh 29.1
Cc1cc(NC(=O)CSc2ccc3nnc(-c4ccccn4)n3n2)no1	Neddyl block 41
CC[C@@H]1C(c2ccccc2)=NN(c2ccccc2)[C@H]1C(=O)N1CCOC1=O	Neddyl block 49 (not shown: PfM18AAP inh)
CN(CCOc1ccc(Cl)cc1)C(=O)c1cc([N+](=O)[O-])ccc1N1CCOCC1	none (no result: PfM18AAP inh)
CCOc1ncccc1C(=O)OCC(=O)NCCCc1ccccc1	none (no result: PfM18AAP inh)
Cc1csc(NC(=O)c2cc(C)on2)n1	none (no result: PfM18AAP inh)
S=C(Nc1cccnc1)Nc1cccc2cnccc12	none
Cc1cc(C(F)(F)F)cc(NNC(=O)NC(=O)c2ccccc2Cl)n1	PfM18AAP inh 30.6
CCn1c(SCc2ccccc2F)nnc1-c1ccncc1	none
O=C(CN1C(=O)/C(=C2/SC(=S)N(CCS(=O)(=O)O)C2=O)c2ccccc21)Nc1cccc(C(F)(F)F)c1	HKDC1 inh 36.2 (no result: PfM18AAP inh)
COc1ccc(O)c(/C=N/NC(=O)CCC(=O)Nc2ccc(C)cc2)c1	none
CC(C)CCn1c(=O)c2ccccc2n2c(=S)[nH]nc12	PfM18AAP inh 28.9
COc1ccc(NC(=O)c2sc3nc(N4CCOCC4)c4c(c3c2N)CC(C)(C)OC4)c(OC)c1	PfM18AAP inh 31.2 (not shown: Neddyl block)
COc1ccc(NS(=O)(=O)c2ccc(C(=O)N(C)Cc3ccc(C)o3)cc2)cc1	none (no result: PfM18AAP inh)
N=C1/C(=C\c2ccc(-c3ccc(C(=O)O)cc3)o2)C(=O)N=C2SC=C(c3ccccc3)N12	HKDC1 inh 39.8
CCN(CC)S(=O)(=O)c1ccc(N2CCOCC2)c(NC(=O)COc2ccccc2C)c1	none (no result: PfM18AAP inh)
O=[N+]([O-])c1ccc(N2CCN(C(=S)c3cccc([N+](=O)[O-])c3)CC2)cc1	PfG6PD inh 68.2
COc1cc2ccccc2cc1C(=O)Nc1sc2c(c1C(N)=O)CCN(C(C)C)C2	Neddyl block 50.2 (no result: PfG6PD inh, HKDC1 inh)
CC(=O)C1=C(c2ccccc2)NC(=S)NC1c1cc(Cl)c(OC(C)C)c(Cl)c1 (stereo unspecified)	none
CN1/C(=C\C=N\NC(=O)c2ccccc2Br)C(C)(C)c2ccccc21	PfM18AAP inh 31.1
CN1Cc2c(N3CCOCC3)nc3sc(C(=O)c4ccc(Br)cc4)c(N)c3c2CC1(C)C	Neddyl block 41.2
C=CCOc1c(Br)cc(CNc2ccc(NC(=O)C(C)C)c(OC)c2)cc1OCC	PfG6PD inh 60.0
N#CC1(NC(=O)COC(=O)c2ccccc2[N+](=O)[O-])CCCCC1	none (no result: PfM18AAP inh)
Clc1ccc2nc(-c3ccccc3)c(Cc3ccccc3)n2c1	none (no result: HKDC1 inh, PfM18AAP inh)
O=C(NC1CCCCCC1)C(=S)NC1CCCCC1	PfM18AAP inh 30.2
NC(=O)c1cccc2c3c([nH]c12)CCCC3	none
Cc1cc(C)cc(N2C(=O)C=CC2=O)c1	PfG6PD inh 85.7 (no result: PfM18AAP inh)
